Assay results collected from several papers.
Compare with care: the assays were run in different laboratories.
Cell line: HOP-62
Observed: cell growth or viability

`O=C1NC(=NCc2cccs2)S/C1=C\c1ccc2ncccc2c1` gave an IC50 of over 10 µM.
`COc1ccc(C(=O)/C=C/c2c(F)cccc2Cl)cc1S(N)(=O)=O` gave a GI50 of 3 µM (SRB; 48 h).
The TGI of `c1ccc2cc(Cn3cc[n+](Cc4ccc5ccccc5c4)c3)ccc2c1` is reported as 17 µM (SRB).
With `COc1ccc(-c2ccc(-c3ccc(C(=N)N)nc3)s2)cc1` the GI50 was 1.8 µM (SRB).
`COc1ccc(C(=O)/C=C/c2cccc3ccccc23)cc1S(N)(=O)=O` gave an inhibition of 82% (SRB; 10 µM).
The IC50 of `O=C1NCCc2[nH]c(-c3ccncc3)cc21` is reported as 9.94 µM.
For `CCCc1n(Cc2ccc3ccccc3n2)cc[n+]1Cc1ccc2ccccc2n1`, the TGI was 19.4 µM (SRB).
`COc1cccc2c1C(=O)c1c(O)c3c(c(O)c1C2=O)C[C@@](O)(C(=O)CO)C[C@@H]3O[C@H]1C[C@H](N)[C@H](O)[C@H](C)O1` has an inhibition of 98.9% (SRB; 10 µg/mL; 48 h).
For `O=C1Nc2ccccc2C1=NNc1nnc2n1N=C(c1ccccc1)CS2`, the inhibition was 54% (SRB; 10 µM).
For `COc1ccc(-c2ccc(-c3ccc(C(=N)N)nc3)s2)cc1Cl`, the GI50 was 1.9 µM (SRB).
For `CCCCc1n(Cc2ccc3ccccc3n2)cc[n+]1Cc1ccc2ccccc2n1`, the TGI was 12 µM (SRB).
`COc1cccc(Oc2ccccc2NC(=O)CNC(=O)c2cccc3ccccc23)c1` gave a GI50 of 0.302 µM (SRB; 48 h).
